Activity calls are given as the source filed them. The calls are words filed in the database; no cut-off is given here. *1 amine or outer side, *2 acyl side, *3 side chain or, on linkers, in order; H or OH if unused. Where a SMILES comes first, the peptide text is derived from it. Bridges are numbered along the chain shown (N, C = ends). The star is where a group is joined. ξ: configuration not given here. Pentadecanoyl(3ξ-OH,15-Gua) = N=C(N)NCCCCCCCCCCCCC(O)CC(=O)*; X1 = CCC(C)CCCCCCCCC(CC(=O)[*:1])O[*:2]; X7 = CC(C)CCCCCCCCCC(CC(=O)[*:1])O[*:2]; X3 = CC(C)CCCCCCCCC(CC(=O)[*:1])O[*:2]; X5 = CCC(C)CCCCCCC(CC(=O)[*:1])O[*:2]; X2 = CCCCCCCCCCCC(CC(=O)[*:1])O[*:2]; X4 = CCCCCCCCCCC(CC(=O)[*:1])O[*:2]; X6 = CCCCCCCCCC(CC(=O)[*:1])O[*:2]
Tests used:
microRNA 21 [1] = assay: Inhibition of Dicer-mediated pre-miRNA-21 (unknown origin) processing using […] as substrate incubated for 15 mins by cat-ELCCA assay; assay type: nucleic-acid assay
Outline: (§1)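 Cat-ELCCA format with immobilized pre-miRNA (pre-miR-21, or pre-let-7d as a related control substrate) processed by excess Dicer. Integrity of the terminal loop is read by trans-cyclooctene/methyltetrazine click ligation of modified HRP, giving chemiluminescent signal amplification. Assay buffer contains detergent. Dose–response curves give IC50 values reported as 95% confidence intervals.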

Pre-let-7d miRNA [2] = assay: Inhibition of Dicer-mediated pre-let-7d miRNA (unknown origin) processing using […] as substrate incubated for 15 mins by cat-ELCCA assay; assay type: nucleic-acid assay; outline: as §1
microRNA 21 [3] = assay: Binding affinity to pre-miRNA-21 (unknown origin) by SPR assay; assay type: nucleic-acid assay
Pre-let-7d miRNA [4] = assay: Binding affinity to pre-let-7d miRNA (unknown origin) by SPR assay; assay type: nucleic-acid assay
microRNA 21 [5] = assay: Inhibition of pre-miRNA-21 (unknown origin) assessed as reduction in miRNA/Dicer interaction at 10 to 120 uM incubated for 40 mins by EMSA assay; assay type: nucleic-acid assay; details: dose 10-120 µM
microRNA 21 [6] = assay: Inhibition of pre-miRNA-21 maturation in human HeLa cells transfected with firefly luciferase reporter gene assessed as reduction in luciferase gene expression at 100 uM incubated for 48 hrs by pmiRGlo-dual luciferase reporter assay; assay type: cell-based
Outline: (§2)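 HeLa cells transiently transfected with pmiRGLO dual-luciferase reporters carrying miRNA target sites (miR-21 or let-7d) in the firefly luciferase 3′ UTR. Cells treated at 100 μM; luminescence read after 48 h. miR-21 mismatch reporter and empty-vector controls were included. Significance given as p values.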

Pre-let-7d miRNA [7] = assay: Inhibition of pre-let-7d miRNA maturation in human HeLa cells transfected with firefly luciferase reporter gene assessed as reduction in luciferase gene expression at 100 uM incubated for 48 hrs by pmiRGlo-dual luciferase reporter assay; assay type: cell-based; outline: as §2
HeLa = assay: Cytotoxicity against human HeLa cells assessed as reduction in cell viability at 100 uM incubated for 48 hrs by CellTiter Glo assay; assay type: cell-based

Question: Which inhibition (microRNA 21 [1]) does the source give for `CC(C)[C@@H]1NC(=O)[C@@H](C(C)C)NC(=O)[C@@H](NC(=O)CC(O)CCCCCCCCCCCCNC(=N)N)[C@@H](C)OC(=O)[C@@H](C)NC(=O)[C@@H](CC(N)=O)NC(=O)[C@@H]([C@H](C)O)NC1=O` (stereo partly drawn) here?
Answer: inactive

Question: And the inhibition (Pre-let-7d miRNA [2])?
Answer: inactive

Question: Which results are given for `CCC(C)CCCCCCCCC1CC(=O)N[C@@H](CCC(=O)O)C(=O)N[C@@H](CC(C)C)C(=O)N[C@@H](CC(C)C)C(=O)N[C@@H](C(C)C)C(=O)N[C@@H](CC(=O)O)C(=O)N[C@@H](CC(C)C)C(=O)N[C@@H](CC(C)C)C(=O)O1` (stereo partly drawn) (ELLVDLL; linker N-C via X1)?
Answer: IC50 (microRNA 21 [1]): 38 µM; inhibition (microRNA 21 [1]): Dose-Dependent Effect; IC50 (Pre-let-7d miRNA [2]): 54 µM; inhibition (Pre-let-7d miRNA [2]): Dose-Dependent Effect; Kd (microRNA 21 [3]): 0.78 µM; Kd (Pre-let-7d miRNA [4]): 1.2 µM; inhibition (microRNA 21 [5]): inactive; inhibition (microRNA 21 [6]): Active; inhibition (Pre-let-7d miRNA [7]): inactive; Activity (HeLa): Toxic

Question: Which results are given for `CCCCCCCCCCCC1CC(=O)N[C@@H](CCC(=O)O)C(=O)N[C@@H](CC(C)C)C(=O)N[C@@H](CC(C)C)C(=O)N[C@@H](C(C)C)C(=O)N[C@@H](CC(=O)O)C(=O)N[C@@H](CC(C)C)C(=O)N[C@@H](CC(C)C)C(=O)O1` (stereo partly drawn) (ELLVDLL; linker N-C via X2)?
Answer: IC50 (microRNA 21 [1]): 48 µM; inhibition (microRNA 21 [1]): Dose-Dependent Effect; IC50 (Pre-let-7d miRNA [2]): 54 µM; inhibition (Pre-let-7d miRNA [2]): Dose-Dependent Effect; Kd (microRNA 21 [3]): 0.73 µM; Kd (Pre-let-7d miRNA [4]): 1.4 µM

Question: With `CC(C)CCCCCCCCC1CC(=O)N[C@@H](CCC(=O)O)C(=O)N[C@@H](CC(C)C)C(=O)N[C@@H](CC(C)C)C(=O)N[C@@H](C(C)C)C(=O)N[C@@H](CC(=O)O)C(=O)N[C@@H](CC(C)C)C(=O)N[C@@H](CC(C)C)C(=O)O1` (stereo partly drawn) (ELLVDLL; linker N-C via X3) as the compound, how does the IC50 (microRNA 21 [1]) read?
Answer: 52 µM

Question: And the inhibition (microRNA 21 [1])?
Answer: Dose-Dependent Effect

Question: And the IC50 (Pre-let-7d miRNA [2])?
Answer: 70 µM

Question: And the inhibition (Pre-let-7d miRNA [2])?
Answer: Dose-Dependent Effect

Question: And the Kd (microRNA 21 [3])?
Answer: 0.43 µM

Question: And the Kd (Pre-let-7d miRNA [4])?
Answer: 2.5 µM

Question: How did the IC50 (microRNA 21 [1]) turn out when `CCCCCCCCCCC1CC(=O)N[C@@H](CCC(=O)O)C(=O)N[C@@H](CC(C)C)C(=O)N[C@@H](CC(C)C)C(=O)N[C@@H](C(C)C)C(=O)N[C@@H](CC(=O)O)C(=O)N[C@@H](CC(C)C)C(=O)N[C@@H](CC(C)C)C(=O)O1` (stereo partly drawn) (ELLVDLL; linker N-C via X4) was run?
Answer: 71 µM

Question: And the inhibition (microRNA 21 [1])?
Answer: Dose-Dependent Effect

Question: And the IC50 (Pre-let-7d miRNA [2])?
Answer: 97 µM

Question: What about the inhibition (Pre-let-7d miRNA [2]) of the same compound?
Answer: Dose-Dependent Effect

Question: What about the Kd (microRNA 21 [3]) of the same compound?
Answer: 0.38 µM

Question: What about the Kd (Pre-let-7d miRNA [4]) of the same compound?
Answer: 0.3 µM

Question: With `CCC(C)CCCCCCC1CC(=O)N[C@@H](CCC(=O)O)C(=O)N[C@@H](CC(C)C)C(=O)N[C@@H](CC(C)C)C(=O)N[C@@H](C(C)C)C(=O)N[C@@H](CC(=O)O)C(=O)N[C@@H](CC(C)C)C(=O)N[C@@H](CC(C)C)C(=O)O1` (stereo partly drawn) (ELLVDLL; linker N-C via X5) as the compound, how does the IC50 (microRNA 21 [1]) read?
Answer: > 200 µM

Question: And the IC50 (Pre-let-7d miRNA [2])?
Answer: > 200 µM

Question: For `CCCCCCCCCC1CC(=O)N[C@@H](CCC(=O)O)C(=O)N[C@@H](CC(C)C)C(=O)N[C@@H](CC(C)C)C(=O)N[C@@H](C(C)C)C(=O)N[C@@H](CC(=O)O)C(=O)N[C@@H](CC(C)C)C(=O)N[C@@H](CC(C)C)C(=O)O1` (stereo partly drawn) (ELLVDLL; linker N-C via X6), which IC50 (microRNA 21 [1]) is on record?
Answer: > 200 µM

Question: And the IC50 (Pre-let-7d miRNA [2])?
Answer: > 200 µM

Question: Which results are given for `CC(C)CCCCCCCCCC1CC(=O)N[C@@H](CCC(=O)O)C(=O)N[C@@H](CC(C)C)C(=O)N[C@@H](CC(C)C)C(=O)N[C@@H](C(C)C)C(=O)N[C@@H](CC(=O)O)C(=O)N[C@@H](CC(C)C)C(=O)N[C@@H](CC(C)C)C(=O)O1` (stereo partly drawn) (ELLVDLL; linker N-C via X7)?
Answer: inhibition (microRNA 21 [1]): inactive; inhibition (Pre-let-7d miRNA [2]): inactive

Question: For `CC1NC(=O)C(CCC(N)=O)NC(=O)C(C(C)O)NC(=O)C(C(C)C)NC(=O)C(C(C)C)NC(=O)C(NC(=O)CC(O)CCCCCCCCCCCCNC(=N)N)C(C)OC1=O` (stereo not drawn) ({Pentadecanoyl(3ξ-OH,15-Gua)}-TVVTQA; ester 1-C; configuration not given here), which inhibition (microRNA 21 [1]) is on record?
Answer: inactive

Question: What about the inhibition (Pre-let-7d miRNA [2]) of the same compound?
Answer: inactive

— ChEMBL document CHEMBL4814077, “Discovery of Surfactins as Inhibitors of MicroRNA Processing Using Cat-ELCCA” (ACS Med Chem Lett, 2021)
